# From ChEMBL document CHEMBL1121603, “Structure-activity relationships of antibacterial 6,7- and 7,8-disubstituted 1-alkyl-1,4-dihydro-4-oxoquinoline-3-carboxylic acids” (1980)
# Columns and labels:
# Format in all cases: functional
# Escherichia coli = assay: In vitro for antibacterial activity against Gram-negative Escherichia coli […] JC-2.
# Summary of the method: (§1)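 MIC in µg/mL, determined by a standard twofold serial dilution method on agar media.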
# Staphylococcus aureus = assay: In vitro antibacterial activity against Gram-positive, Staphylococcus aureus 209 P; summary of the method: as §1
# Pseudomonas aeruginosa = assay: In vitro antibacterial activity against Gram-negative Pseudomonas aeruginosa V-1.; summary of the method: as §1
SMILES,MIC (Escherichia coli),MIC (Staphylococcus aureus),MIC (Pseudomonas aeruginosa)
CCn1cc(C(=O)O)c(=O)c2cc(F)c(N(C)C)cc21,0.39 µg/mL,0.78 µg/mL,50 µg/mL
CCn1cc(C(=O)O)c(=O)c2cc(F)c(N3CCC(O)CC3)cc21,0.2 µg/mL,0.39 µg/mL,12.5 µg/mL
CCn1cc(C(=O)O)c(=O)c2cc(C#N)c(N3CCNCC3)cc21,0.39 µg/mL,12.5 µg/mL,6.25 µg/mL
CCn1cc(C(=O)O)c(=O)c2ccc(N3CCNCC3)c(Cl)c21.Cl,0.39 µg/mL,3.13 µg/mL,6.25 µg/mL
Cl.O=C(O)c1cn(CCF)c2cc(N3CCNCC3)c(F)cc2c1=O,0.1 µg/mL,1.56 µg/mL,0.78 µg/mL
CCn1cc(C(=O)O)c(=O)c2cc(F)c(N3CCN(Cc4ccccc4)CC3)cc21,0.78 µg/mL,0.39 µg/mL,50 µg/mL
CCn1cc(C(=O)O)c(=O)c2cc(F)c(NCCNC(C)=O)cc21 [7-ACETYLAMINOETHYL-AMINO-FLUOROQUINONE],25 µg/mL,> 100 µg/mL,> 100 µg/mL
CCn1cc(C(=O)O)c(=O)c2cc(F)c(N3CCNCC3)cc21 [NORFLOXACIN],0.05 µg/mL,0.39 µg/mL,0.39 µg/mL
CCn1cc(C(=O)O)c(=O)c2cc(Cl)c(N3CCNCC3)cc21.Cl,0.2 µg/mL,1.56 µg/mL,3.13 µg/mL
CCOC(=O)c1cn(CC)c2cc(N3CCNCC3)c(F)cc2c1=O,12.5 µg/mL,50 µg/mL,50 µg/mL
CCn1cc(C(=O)O)c(=O)c2cc(Br)c(N3CCNCC3)cc21.Cl,0.39 µg/mL,3.13 µg/mL,12.5 µg/mL
CCn1cc(C(=O)O)c(=O)c2cc(F)c(N3CCC(N(C)C)CC3)cc21,0.1 µg/mL,0.39 µg/mL,3.13 µg/mL
CCn1cc(C(=O)O)c(=O)c2cc(F)c(C)cc21 [NALDIXIC ACID],0.39 µg/mL,6.25 µg/mL,50 µg/mL
CCn1cc(C(=O)O)c(=O)c2ccc(C)nc21 [NALIDIXIC ACID],3.13 µg/mL,> 100 µg/mL,100 µg/mL
CCn1cc(C(=O)O)c(=O)c2cc(C(C)=O)c(N3CCNCC3)cc21,100 µg/mL,100 µg/mL,> 100 µg/mL

# Continued, values first:
MIC (Escherichia coli),MIC (Staphylococcus aureus),MIC (Pseudomonas aeruginosa),SMILES
0.39 µg/mL,0.39 µg/mL,6.25 µg/mL,C=CCN1CCN(c2cc3c(cc2F)c(=O)c(C(=O)O)cn3CC)CC1
0.1 µg/mL,1.56 µg/mL,3.13 µg/mL,C=Cn1cc(C(=O)O)c(=O)c2cc(F)c(N3CCN(C)CC3)cc21
1.56 µg/mL,0.78 µg/mL,25 µg/mL,CCn1cc(C(=O)O)c(=O)c2cc(F)c(N3CCN(C(C)=O)CC3)cc21 [4-N-ACETYL-1-PIPERAZINYL-NORFLOXACIN]
0.39 µg/mL,3.13 µg/mL,12.5 µg/mL,CCn1cc(C(=O)O)c(=O)c2cc(F)c(N3CCNC(=O)C3)cc21 [3-OXO-1-PIPERAZINYL-NORFLOXACIN]
0.39 µg/mL,1.56 µg/mL,6.25 µg/mL,CCn1cc(C(=O)O)c(=O)c2cc(F)c(N3CCN(C=O)CC3)cc21 [4-N-FORMYL-1-PIPERAZINYL-NORFLOXACIN]
0.78 µg/mL,1.56 µg/mL,1.56 µg/mL,O=C(O)c1cn(Cc2ccccc2)c2cc(N3CCNCC3)c(F)cc2c1=O
0.78 µg/mL,25 µg/mL,12.5 µg/mL,CCn1cc(C(=O)O)c(=O)c2cc(SC)c(N3CCNCC3)cc21
1.56 µg/mL,12.5 µg/mL,100 µg/mL,CCn1cc(C(=O)O)c(=O)c2cc(F)c(Cl)cc21
6.25 µg/mL,> 100 µg/mL,50 µg/mL,CCn1cc(C(=O)O)c(=O)c2cc(F)c(NCCN)cc21
6.25 µg/mL,1.56 µg/mL,> 100 µg/mL,CCn1cc(C(=O)O)c(=O)c2cc(F)c(N3CCN(Cc4ccc([N+](=O)[O-])cc4)CC3)cc21
